In ChEMBL document CHEMBL1667725, “Tuberatolides, potent FXR antagonists from the Korean marine tunicate Botryllus tuberatus” (J Nat Prod, 2011):
pIC50: −log10 of the molar value. The source made the active and inactive calls. The calls are words filed in the database; no cut-off is given here.

Assays:
[1] = Cytotoxicity against african green monkey CV1 cells by MTT assay; type: cell-based; conditions: Chlorocebus aethiops, CV-1
In short: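 CV-1 cells, viability read by MTT; each experiment repeated more than three times.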

[2] = biological target: T1, Glucocorticoid receptor (Homo sapiens) (UniProt P04150); experiment: Effect on human Gal4-fused GR at 10 uM by luciferase reporter gene assay
T1 sequence (whole entry): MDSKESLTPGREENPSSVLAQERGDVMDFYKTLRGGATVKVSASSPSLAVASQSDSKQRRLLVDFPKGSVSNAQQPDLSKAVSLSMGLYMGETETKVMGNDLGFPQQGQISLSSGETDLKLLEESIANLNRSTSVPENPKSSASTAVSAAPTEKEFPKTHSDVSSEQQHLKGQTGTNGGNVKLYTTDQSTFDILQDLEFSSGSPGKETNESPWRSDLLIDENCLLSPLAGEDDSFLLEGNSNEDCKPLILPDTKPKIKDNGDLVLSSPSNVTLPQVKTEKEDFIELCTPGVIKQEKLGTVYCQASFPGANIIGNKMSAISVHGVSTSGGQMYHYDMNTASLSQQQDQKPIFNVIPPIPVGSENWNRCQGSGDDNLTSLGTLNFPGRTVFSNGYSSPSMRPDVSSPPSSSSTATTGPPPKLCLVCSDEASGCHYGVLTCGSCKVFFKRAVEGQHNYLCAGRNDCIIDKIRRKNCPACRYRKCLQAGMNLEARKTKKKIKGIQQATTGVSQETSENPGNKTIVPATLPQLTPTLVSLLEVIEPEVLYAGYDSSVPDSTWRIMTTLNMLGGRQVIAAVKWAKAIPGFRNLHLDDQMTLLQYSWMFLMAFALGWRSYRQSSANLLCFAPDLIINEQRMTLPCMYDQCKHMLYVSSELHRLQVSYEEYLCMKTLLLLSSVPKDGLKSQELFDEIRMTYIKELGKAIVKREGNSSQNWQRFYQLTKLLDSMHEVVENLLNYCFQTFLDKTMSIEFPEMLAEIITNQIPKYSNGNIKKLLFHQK

[3] = biological target: T2, Androgen receptor (Homo sapiens) (UniProt P10275); experiment: Effect on human Gal4-fused AR at 10 uM by luciferase reporter gene assay
T2 sequence (whole entry): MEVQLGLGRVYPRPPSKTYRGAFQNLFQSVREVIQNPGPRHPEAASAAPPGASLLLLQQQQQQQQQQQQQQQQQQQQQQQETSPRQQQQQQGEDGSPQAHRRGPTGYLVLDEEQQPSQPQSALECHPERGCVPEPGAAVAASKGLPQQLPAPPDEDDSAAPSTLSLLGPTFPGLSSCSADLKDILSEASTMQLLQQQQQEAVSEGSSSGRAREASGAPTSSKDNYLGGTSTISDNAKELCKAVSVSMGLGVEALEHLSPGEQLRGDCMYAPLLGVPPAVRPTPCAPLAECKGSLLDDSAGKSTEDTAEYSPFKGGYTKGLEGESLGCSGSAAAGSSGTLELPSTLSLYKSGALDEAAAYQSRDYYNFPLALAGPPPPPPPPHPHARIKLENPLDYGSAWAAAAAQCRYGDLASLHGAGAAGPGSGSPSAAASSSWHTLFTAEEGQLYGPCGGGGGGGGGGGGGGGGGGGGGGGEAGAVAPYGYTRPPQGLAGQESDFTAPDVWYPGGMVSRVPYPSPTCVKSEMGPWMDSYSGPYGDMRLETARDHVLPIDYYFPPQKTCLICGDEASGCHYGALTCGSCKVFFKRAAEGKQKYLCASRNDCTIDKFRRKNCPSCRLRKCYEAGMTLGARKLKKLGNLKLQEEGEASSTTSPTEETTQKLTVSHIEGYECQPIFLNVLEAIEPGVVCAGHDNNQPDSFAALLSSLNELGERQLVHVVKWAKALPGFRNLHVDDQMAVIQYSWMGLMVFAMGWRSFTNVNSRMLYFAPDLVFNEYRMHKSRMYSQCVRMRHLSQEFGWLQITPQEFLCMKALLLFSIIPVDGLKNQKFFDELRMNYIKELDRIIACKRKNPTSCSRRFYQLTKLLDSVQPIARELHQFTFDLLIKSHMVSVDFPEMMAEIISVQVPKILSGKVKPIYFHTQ

[4] = biological target: T3, Mineralocorticoid receptor (Homo sapiens) (UniProt P08235); experiment: Effect on human Gal4-fused MCR at 10 uM by luciferase reporter gene assay
T3 sequence (whole entry): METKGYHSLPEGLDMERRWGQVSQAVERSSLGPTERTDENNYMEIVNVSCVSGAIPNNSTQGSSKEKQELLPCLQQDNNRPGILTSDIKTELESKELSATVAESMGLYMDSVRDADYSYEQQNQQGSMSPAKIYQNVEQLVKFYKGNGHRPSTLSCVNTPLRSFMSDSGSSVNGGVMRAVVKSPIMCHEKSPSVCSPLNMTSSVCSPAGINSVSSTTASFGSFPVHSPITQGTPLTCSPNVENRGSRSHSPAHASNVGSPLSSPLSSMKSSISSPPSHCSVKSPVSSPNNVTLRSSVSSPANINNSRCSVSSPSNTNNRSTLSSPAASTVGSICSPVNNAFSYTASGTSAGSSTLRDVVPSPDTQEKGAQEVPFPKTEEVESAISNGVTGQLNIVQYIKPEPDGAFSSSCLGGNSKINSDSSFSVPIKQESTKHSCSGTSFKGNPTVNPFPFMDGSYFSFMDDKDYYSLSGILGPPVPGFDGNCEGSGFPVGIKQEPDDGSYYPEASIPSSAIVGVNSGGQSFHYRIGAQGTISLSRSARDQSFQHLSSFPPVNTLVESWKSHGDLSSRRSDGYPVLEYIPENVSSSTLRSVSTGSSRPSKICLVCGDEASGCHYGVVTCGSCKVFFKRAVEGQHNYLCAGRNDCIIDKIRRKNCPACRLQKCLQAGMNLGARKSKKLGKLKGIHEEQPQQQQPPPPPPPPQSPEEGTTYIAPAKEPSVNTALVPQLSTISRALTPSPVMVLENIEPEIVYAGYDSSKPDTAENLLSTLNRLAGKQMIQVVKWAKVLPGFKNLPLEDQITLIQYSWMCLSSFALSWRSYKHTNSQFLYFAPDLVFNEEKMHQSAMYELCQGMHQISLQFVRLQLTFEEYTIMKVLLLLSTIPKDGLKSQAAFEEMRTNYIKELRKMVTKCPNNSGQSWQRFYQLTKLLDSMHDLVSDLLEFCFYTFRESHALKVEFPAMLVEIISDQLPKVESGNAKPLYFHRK

Question: Which results are given for `CC(C)=CCCC1=C[C@@H](C/C(C)=C/CC[C@]2(C)C=Cc3cc(O)cc(C)c3O2)OC1=O` [2'-EPI-TUBERATOLIDE B]?
Answer: pIC50 [1]: 4.52; Activity [2]: inactive; Activity [3]: inactive; Activity [4]: inactive

Question: With `CC(C)=CCC/C(=C/CC/C(C)=C/CC[C@@]1(C)C=Cc2cc(O)cc(C)c2O1)C(=O)O` [(S)-SARGACHROMENOL] as the compound, how does the pIC50 [1] read?
Answer: 4.25

Question: And the Activity [2]?
Answer: inactive

Question: And the Activity [3]?
Answer: inactive

Question: And the Activity [4]?
Answer: inactive

Question: With `CC(C)=CCCC1=C[C@@H](C/C(C)=C/CC[C@@]2(C)C=Cc3cc(O)cc(C)c3O2)OC1=O` [TUBERATOLIDE B] as the compound, how does the pIC50 [1] read?
Answer: 4.51

Question: And the Activity [2]?
Answer: inactive

Question: What about the Activity [3] of the same compound?
Answer: inactive

Question: And the Activity [4]?
Answer: inactive

Question: With `CC(C)=CCCC1=C[C@@H](C/C(C)=C/CC/C(C)=C/CC2=CC(=O)C=C(C)C2=O)OC1=O` [YEZOQUINOLIDE] as the compound, how does the pIC50 [1] read?
Answer: 4.30

Question: What about the Activity [2] of the same compound?
Answer: inactive

Question: What about the Activity [3] of the same compound?
Answer: inactive

Question: What about the Activity [4] of the same compound?
Answer: inactive

Question: With `CC(C)=CCC/C(=C/CC/C(C)=C/CC[C@]1(C)C=Cc2cc(O)cc(C)c2O1)C(=O)O` [(R)-SARGACHROMENOL] as the compound, how does the pIC50 [1] read?
Answer: 4.35

Question: What about the Activity [2] of the same compound?
Answer: inactive

Question: What about the Activity [3] of the same compound?
Answer: inactive

Question: What about the Activity [4] of the same compound?
Answer: inactive

Question: With `CC(=O)CC/C=C(\C)C[C@@H]1C=C(CCC=C(C)C)C(=O)O1` [TUBERATOLIDE A] as the compound, how does the pIC50 [1] read?
Answer: < 4.00

Question: What about the Activity [2] of the same compound?
Answer: inactive

Question: What about the Activity [3] of the same compound?
Answer: inactive

Question: And the Activity [4]?
Answer: inactive
